The values that follow come from paper PMC6148399 (SLAS discovery : advancing life sciences R & D, 2018).

The target of one test is IP6K1 (Homo sapiens, UniProt Q92551). The following applies: cited from earlier work.
A further test has as its target T1, human IP6K2 (Homo sapiens, UniProt Q9UHH9).
T1 sequence (Q9UHH9 1-426): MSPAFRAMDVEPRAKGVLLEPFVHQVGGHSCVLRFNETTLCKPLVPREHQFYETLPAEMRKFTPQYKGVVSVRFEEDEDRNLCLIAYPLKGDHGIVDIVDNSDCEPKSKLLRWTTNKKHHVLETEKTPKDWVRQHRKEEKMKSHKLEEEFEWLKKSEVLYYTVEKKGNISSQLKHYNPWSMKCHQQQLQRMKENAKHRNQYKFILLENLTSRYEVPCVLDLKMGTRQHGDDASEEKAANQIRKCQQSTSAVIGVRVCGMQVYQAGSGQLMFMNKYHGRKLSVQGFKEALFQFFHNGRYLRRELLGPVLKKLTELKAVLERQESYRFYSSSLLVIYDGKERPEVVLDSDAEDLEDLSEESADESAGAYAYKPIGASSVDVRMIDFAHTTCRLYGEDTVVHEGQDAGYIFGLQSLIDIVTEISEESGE
The experiment in a line: IP6K2 TR-FRET assay for ADP detection. The test is classed as biochemical. The following applies: read-out: IC50 for IP6K2; TR-FRET Adapta, 400 nM IP6K2, 10 µM ATP, 10 µM InsP6. An outline of the steps:
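Buffer: 50 mM HEPES pH 7.5, 0.01% Brij-35, 10 mM MgCl2, 1 mM EGTA. Test compound (3-fold, 10-point dilutions) preincubated 10–20 min at room temperature with enzyme, then ATP/InsP6 added; 30 min reaction. Detection: 2 nM Eu-anti-ADP antibody, 12 nM ADP tracer, 10 mM EDTA (final), 30 min. 665/615 nm ratio; inhibition scaled DMSO-only (0%) to no-enzyme (100%); ~20% ATP turnover.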

IP6K1, sequence (Q92551 whole entry, species assumed): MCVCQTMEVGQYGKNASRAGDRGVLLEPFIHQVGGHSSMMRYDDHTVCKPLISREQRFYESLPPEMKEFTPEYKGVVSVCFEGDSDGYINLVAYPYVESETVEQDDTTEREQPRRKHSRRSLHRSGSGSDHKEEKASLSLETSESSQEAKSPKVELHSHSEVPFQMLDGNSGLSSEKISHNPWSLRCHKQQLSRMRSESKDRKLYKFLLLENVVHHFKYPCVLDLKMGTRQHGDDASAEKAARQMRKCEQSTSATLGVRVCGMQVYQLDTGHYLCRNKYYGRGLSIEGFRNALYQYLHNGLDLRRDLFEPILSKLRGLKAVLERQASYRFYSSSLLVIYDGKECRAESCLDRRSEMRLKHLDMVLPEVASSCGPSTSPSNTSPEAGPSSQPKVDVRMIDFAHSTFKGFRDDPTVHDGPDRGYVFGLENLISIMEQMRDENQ

As for `O=[N+]([O-])c1ccc(CNc2nc(NCc3cccc(C(F)(F)F)c3)nc3nc[nH]c23)cc1` [TNP, N2-(m-(trifluoromethyl)benzyl) N6-(p-nitrobenzyl)purine], the IC50 was 0.43 µM on IP6K1 (read-out: IC50 previously reported for IP6K1) and 7.36 µM on human IP6K2. The Ki at IP6K1 (read-out: Ki previously reported for IP6K1) is 0.24 µM.
